Results taken from article PMC6144584 (SAGE Open Medicine, 2018).

System: PBMC from prostate cancer patients
Assay: Ex vivo IFN-γ ELISPOT assay for immunogenicity
Format: cell-based, human
Settings: positive control 10 µg/ml, 40 h
Outline: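 Ficoll-isolated patient PBMC, 3×10^5/well in triplicate, on anti-IFN-γ-coated plates (5 μg/ml; blocked with RPMI 1640 + 5% pooled human serum, 1 h, 37°C). Phytohemagglutinin 10 µg/ml; no-peptide medium control; IL-2 20 units/ml in all wells; 40 h, 37°C. Detection: biotin anti-IFN-γ 1 µg/ml final (2 h), avidin-biotin-HRP (1 h), […]. Spots counted automatically; mean SFU/well computed; positive if ≥2× no-peptide wells.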

**Q.** Which Positivity index (Patient 2) does the source give for phytohemagglutinin here?
**A.** Its Positivity index is 57.3.

**Q.** And the Positivity index (Patient 5)?
**A.** The Positivity index was 197.0.

**Q.** And the Positivity index (Patient 6)?
**A.** Its Positivity index is 154.5.

**Q.** And the Positivity index (Patient 7)?
**A.** The Positivity index was 131.4.

**Q.** And the Positivity index (Patient 9)?
**A.** The Positivity index was 186.0.

**Q.** And the Positivity index (Patient 10)?
**A.** Its Positivity index is 253.3.
